Assay results as given in ChEMBL document CHEMBL1136994, “Substitution of arginine with proline and proline derivatives in melanocyte-stimulating hormones leads to selectivity for human melanocortin 4 receptor” (J Med Chem, 2009).

Experiments:
[1] = target: T1, Melanocyte-stimulating hormone receptor (Homo sapiens, UniProt Q01726); type: functional, cell-based, HEK293
[2] = target: T1, Melanocyte-stimulating hormone receptor; test: biochemical; type: cell-based, HEK293
[3] = target: T1, Melanocyte-stimulating hormone receptor; test: Displacement of [125I][Nle4,Dphe7]-alpha-MSH from human MC1R expressed in HEK293 cells at 10 uM; type: cell-based
How it was run: (§1)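 Stably transfected HEK293 cells for each hMCR were seeded 48 h ahead at 100 000 cells/well. Buffer was MEM with 25 mM HEPES pH 7.4, 0.2% BSA, 1 mM 1,10-phenanthroline, leupeptin and bacitracin. […] After washing, cells were lysed in NaOH/Triton and counted by γ counter. Binding was scored at 10^-5 M.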

Melanocortin receptor 5 [4] = target: T2, Melanocortin receptor 5 (Homo sapiens, UniProt P33032); type: functional, cell-based, HEK293
T2 sequence (P33032 whole entry): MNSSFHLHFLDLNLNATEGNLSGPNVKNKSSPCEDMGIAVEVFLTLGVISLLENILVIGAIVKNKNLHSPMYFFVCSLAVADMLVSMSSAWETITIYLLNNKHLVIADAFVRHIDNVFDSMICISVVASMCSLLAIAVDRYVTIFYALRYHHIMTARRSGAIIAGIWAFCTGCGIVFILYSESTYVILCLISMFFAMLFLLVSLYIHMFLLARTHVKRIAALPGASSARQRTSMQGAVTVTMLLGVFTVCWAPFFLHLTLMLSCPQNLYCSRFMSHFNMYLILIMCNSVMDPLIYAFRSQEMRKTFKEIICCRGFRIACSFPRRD

Melanocortin receptor 4 [5] = target: T3, Melanocortin receptor 4 (Homo sapiens, UniProt P32245); test: biochemical; type: cell-based, HEK293
T3 sequence (P32245 whole entry): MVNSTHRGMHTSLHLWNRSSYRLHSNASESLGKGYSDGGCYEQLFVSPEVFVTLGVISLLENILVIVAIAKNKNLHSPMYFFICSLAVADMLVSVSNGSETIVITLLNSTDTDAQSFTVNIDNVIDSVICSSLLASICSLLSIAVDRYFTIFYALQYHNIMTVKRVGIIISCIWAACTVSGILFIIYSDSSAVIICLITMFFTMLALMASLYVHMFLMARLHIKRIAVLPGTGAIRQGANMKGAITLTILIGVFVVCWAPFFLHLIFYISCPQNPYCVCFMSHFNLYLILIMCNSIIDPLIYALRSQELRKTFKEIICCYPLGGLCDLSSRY

Melanocortin receptor 3 [6] = target: T4, Melanocortin receptor 3 (Homo sapiens, UniProt P41968); type: functional, cell-based, HEK293
T4 sequence (P41968 whole entry): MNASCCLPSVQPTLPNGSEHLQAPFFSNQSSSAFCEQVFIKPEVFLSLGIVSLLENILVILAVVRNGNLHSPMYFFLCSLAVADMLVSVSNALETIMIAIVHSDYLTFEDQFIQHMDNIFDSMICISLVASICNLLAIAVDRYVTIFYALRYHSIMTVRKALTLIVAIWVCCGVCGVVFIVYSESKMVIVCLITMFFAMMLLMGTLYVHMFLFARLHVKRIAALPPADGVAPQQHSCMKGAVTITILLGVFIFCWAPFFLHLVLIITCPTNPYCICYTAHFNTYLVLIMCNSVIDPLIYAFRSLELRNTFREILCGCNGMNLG

Melanocortin receptor 3 [7] = target: T4, Melanocortin receptor 3; test: biochemical; type: cell-based, HEK293
Melanocortin receptor 4 [8] = target: T3, Melanocortin receptor 4; type: functional, cell-based, HEK293
Melanocortin receptor 5 [9] = target: T2, Melanocortin receptor 5; test: biochemical; type: cell-based, HEK293
Melanocortin receptor 5 [10] = target: T2, Melanocortin receptor 5; test: Displacement of [125I][Nle4,Dphe7]-alpha-MSH from human MC5R expressed in HEK293 cells at 10 uM; type: cell-based
Melanocortin receptor 4 [11] = target: T3, Melanocortin receptor 4; test: Displacement of [125I][Nle4,Dphe7]-alpha-MSH from human MC4R expressed in HEK293 cells at 10 uM; type: cell-based
How it was run: as §1

Melanocortin receptor 3 [12] = target: T4, Melanocortin receptor 3; test: Displacement of [125I][Nle4,Dphe7]-alpha-MSH from human MC3R expressed in HEK293 cells at 10 uM; type: cell-based

T1 sequence (Q01726 whole entry): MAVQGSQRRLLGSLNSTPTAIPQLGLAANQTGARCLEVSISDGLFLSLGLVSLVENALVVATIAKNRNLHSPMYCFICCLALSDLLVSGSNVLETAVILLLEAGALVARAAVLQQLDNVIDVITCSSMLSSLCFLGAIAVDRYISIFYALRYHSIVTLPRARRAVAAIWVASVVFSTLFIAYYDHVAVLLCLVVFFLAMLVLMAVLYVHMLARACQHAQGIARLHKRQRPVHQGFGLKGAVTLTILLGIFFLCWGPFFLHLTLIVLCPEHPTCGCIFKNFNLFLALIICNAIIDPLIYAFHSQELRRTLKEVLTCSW

Row | Structure (SMILES) | EC50 [1] | IC50 [2] | IC50 (Melanocortin receptor 4 [5]) | EC50 (Melanocortin receptor 4 [8]) | IC50 (Melanocortin receptor 5 [10]) | IC50 (Melanocortin receptor 3 [12]) | also measured
1 | CCCC[C@H](NC(C)=O)C(=O)N[C@H]1CC(=O)NCCCC[C@@H](C(N)=O)NC(=O)[C@H](Cc2c[nH]c3ccccc23)NC(=O)[C@@H]2C[C@H](NC(=N)N)CN2C(=O)[C@@H](Cc2ccccc2)NC(=O)[C@H](Cc2cnc[nH]2)NC1=O | – | – | – | – | – | – | IC50 [3]: Not Active
2 | CCCC[C@H](NC(C)=O)C(=O)N[C@H]1CC(=O)NCCCC[C@@H](C(N)=O)NC(=O)[C@H](Cc2c[nH]c3ccccc23)NC(=O)[C@@H]2CCCN2C(=O)[C@@H](Cc2ccccc2)NC(=O)[C@H](Cc2cnc[nH]2)NC1=O | > 1000 nM | > 4800 nM | – | – | – | – | –
3 | CCCC[C@H](NC(C)=O)C(=O)N[C@H]1CC(=O)NCCCC[C@@H](C(N)=O)NC(=O)[C@H](Cc2c[nH]c3ccccc23)NC(=O)[C@@H]2C[C@@H](NC(=N)N)CN2C(=O)[C@@H](Cc2ccc3ccccc3c2)NC(=O)[C@H](Cc2cnc[nH]2)NC1=O | 19000 nM | 400 nM | – | – | – | – | –
4 | CCCC[C@H](NC(C)=O)C(=O)N[C@H]1CC(=O)NCCCC[C@@H](C(N)=O)NC(=O)[C@H](Cc2c[nH]c3ccccc23)NC(=O)[C@@H]2C[C@H](N=C(N)N)CN2C(=O)[C@@H](Cc2ccc3ccccc3c2)NC(=O)[C@H](Cc2cnc[nH]2)NC1=O | – | > 3000 nM | – | – | – | – | –
5 | CCCC[C@H](NC(=O)[C@@H](NC(=O)[C@H](Cc1ccc(O)cc1)NC(C)=O)C(C)C)C(=O)NCC(=O)N[C@@H](Cc1cnc[nH]1)C(=O)N[C@H](Cc1ccccc1)C(=O)N1C[C@H](NC(=N)N)C[C@H]1C(=O)N[C@@H](Cc1c[nH]c2ccccc12)C(=O)N[C@@H](CC(=O)O)C(=O)N[C@@H](CCCNC(=N)N)C(=O)N[C@@H](Cc1ccccc1)C(=O)NCC(N)=O | 1400 nM | 830 nM | – | – | Not Active | Not Active | IC50 (Melanocortin receptor 4 [11]): Not Active
6 | CCCC[C@H](NC(=O)[C@@H](NC(=O)[C@H](Cc1ccc(O)cc1)NC(C)=O)C(C)C)C(=O)NCC(=O)N[C@@H](Cc1cnc[nH]1)C(=O)N[C@H](Cc1ccccc1)C(=O)N1C[C@@H](NC(=N)N)C[C@H]1C(=O)N[C@@H](Cc1c[nH]c2ccccc12)C(=O)N[C@@H](CC(=O)O)C(=O)N[C@@H](CCCNC(=N)N)C(=O)N[C@@H](Cc1ccccc1)C(=O)NCC(N)=O | > 5000 nM | 1000 nM | – | – | Not Active | Not Active | IC50 (Melanocortin receptor 4 [11]): Not Active

More lines, in order of falling EC50 [1], values ahead:

Row | EC50 [1] | IC50 [2] | IC50 (Melanocortin receptor 4 [5]) | EC50 (Melanocortin receptor 4 [8]) | IC50 (Melanocortin receptor 5 [10]) | IC50 (Melanocortin receptor 3 [12]) | Structure (SMILES) | also measured
7 | 2700 nM | – | 5.7 nM | 41 nM | – | – | CCCC[C@H](NC(C)=O)C(=O)N[C@H]1CC(=O)NCCCC[C@@H](C(N)=O)NC(=O)[C@H](Cc2c[nH]c3ccccc23)NC(=O)[C@H](CCCN=C(N)N)NC(=O)[C@@H](Cc2ccccc2)NC(=O)[C@@H]2C[C@H](N=C(N)N)CN2C1=O | EC50 (Melanocortin receptor 5 [4]): 21 nM; EC50 (Melanocortin receptor 3 [6]): 2500 nM; IC50 (Melanocortin receptor 3 [7]): 2.8 nM
8 | 820 nM | 2.7 nM | 0.6 nM | 3500 nM | – | – | CCCC[C@H](NC(C)=O)C(=O)N[C@H]1CC(=O)NCCCC[C@@H](C(N)=O)NC(=O)[C@H](Cc2c[nH]c3ccccc23)NC(=O)[C@H](CCCN=C(N)N)NC(=O)[C@@H](Cc2ccccc2)NC(=O)[C@@H]2C[C@@H](N=C(N)N)CN2C1=O | EC50 (Melanocortin receptor 5 [4]): 1.6 nM; EC50 (Melanocortin receptor 3 [6]): 14 nM; IC50 (Melanocortin receptor 3 [7]): 1 nM; IC50 (Melanocortin receptor 5 [9]): 2.5 nM
9 | 160 nM | 600 nM | – | – | – | – | CCCC[C@H](NC(C)=O)C(=O)N[C@H]1CC(=O)NCCCC[C@@H](C(N)=O)NC(=O)[C@H](Cc2c[nH]c3ccccc23)NC(=O)[C@@H]2CCCN2C(=O)[C@@H](Cc2ccc3ccccc3c2)NC(=O)[C@H](Cc2cnc[nH]2)NC1=O | –
10 | 120 nM | 190 nM | 270 nM | 210 nM | Not Active | Not Active | CCCC[C@H](NC(=O)[C@@H](NC(=O)[C@H](Cc1ccc(O)cc1)NC(C)=O)C(C)C)C(=O)NCC(=O)N[C@@H](Cc1cnc[nH]1)C(=O)N[C@H](Cc1ccccc1)C(=O)N1CCC[C@H]1C(=O)N[C@@H](Cc1c[nH]c2ccccc12)C(=O)N[C@@H](CC(=O)O)C(=O)N[C@@H](CCCNC(=N)N)C(=O)N[C@@H](Cc1ccccc1)C(=O)NCC(N)=O | –
